Calls of active or inactive are those of the source. The calls are words filed in the database; no cut-off is given here.

The test system of series [1] is Schistosoma mansoni. In words: Antiparasitic activity against schistosomula stage of Schistosoma mansoni assessed as parasite viability at 10 uM measured within 2 days by microscopy. The series is classed as functional, organism-based. A digest of the protocol: (§1)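 Microscopy viability: 2,000 schistosomula per well in M199 (10 mM HEPES, pH 7.4, supplemented), 37°C, 5% CO2; inhibitor at 10 or 20 µM in DMSO, medium refreshed daily, up to 5 days. Dead larvae scored by granular appearance, tegumental defects and lack of motility; ≥300 larvae per time point; % viable larvae. Three biological replicates in duplicate.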

The nature of series [2]: Cytotoxicity against HEK293 cells assessed as cell viability at 50 uM after 24 hrs by Alamar Blue assay relative to control. Conditions: human, read-out: Activity. Type of series: cell-based. The method, boiled down:
(§2)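 AlamarBlue added after 24 h, incubated a further 21 h; resorufin fluorescence ex 560/em 590 nm. Triplicates; viability relative to untreated cells; daunorubicin positive control.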
For orientation: Resazurin is reduced to fluorescent resorufin, in cell work by metabolically active cells.

Series [3] deals with Schistosoma mansoni. In words: Antiparasitic activity against adult Schistosoma mansoni assessed as separation of male and female worm pairs at 20 uM after 5 days by microscopy relative to control. The series is classed as functional. A digest of the protocol:
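Hamster-perfused worm pairs, ten per well in 2 mL buffered supplemented M199 (10 mM HEPES, pH 7.4), 37°C, 5% CO2, pre-cultured 5 days, then inhibitor in DMSO at 10 or 20 µM; medium and compound renewed daily. Pairs still coupled counted daily by microscopy for up to 5 days. Two biological replicates in triplicate.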

The test system of series [4] is Schistosoma mansoni. In words: Antiparasitic activity against adult Schistosoma mansoni assessed as reduction in egg lying at 10 uM after 5 days by microscopy relative to control. Type of series: functional, organism-based. The method, boiled down:
(§3)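 Adult worm pairs perfused from infected hamsters; ten pairs per well in 2 mL M199 (pH 7.4, 10 mM HEPES, supplemented as for schistosomula), 37°C, 5% CO2. Cultured 5 days before adding inhibitors in DMSO; medium and inhibitor refreshed daily. Eggs in recovered, centrifuged medium counted by microscopy. Two biological replicates in triplicate.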

Series [5] relates to Schistosoma mansoni. In words: Antiparasitic activity against adult Schistosoma mansoni assessed as reduction in egg lying at 20 uM after 5 days by microscopy relative to control. Type of series: functional. Further details: scale not given: the % may be the effect or the level left. A digest of the protocol:
as §3

The test system of series [6] is Schistosoma mansoni. In words: Antiparasitic activity against schistosomula stage of Schistosoma mansoni assessed as parasite viability at 10 uM after 48 hrs by Alamar Blue assay relative to control. Type of series: functional. The method, boiled down:
(§4)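 Mechanically transformed S. mansoni schistosomula, 100 per well, in Medium 199 with 10% FCS, penicillin, streptomycin and rifampicin, held 3 h at 37°C/5% CO2 before use. […] Resazurin added at 48 h; fluorescence (ex 530/em 590 nm) read 24 h later, corrected for drug-medium background. Ethanol-killed larvae as dead control. Triplicate wells, two biological replicates.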

Series [7] deals with Schistosoma mansoni. In words: Antiparasitic activity against schistosomula stage of Schistosoma mansoni assessed as parasite viability at 10 to 20 uM after 5 days by microscopy relative to control. The series is classed as functional, organism-based. A digest of the protocol: as §1
For series [8], the system named is Schistosoma mansoni. In words: Antiparasitic activity against schistosomula stage of Schistosoma mansoni assessed as parasite viability at 20 uM after 48 hrs by Alamar Blue assay relative to control. The series is classed as functional. The method, boiled down: as §4
The subject of series [9] is Schistosoma mansoni. In words: Antiparasitic activity against schistosomula stage of Schistosoma mansoni assessed as parasite viability after 48 hrs by Alamar Blue assay. Type of series: functional, organism-based. A digest of the protocol:
as §4

For series [10], the system named is HEK293. In words: Cytotoxicity against HEK293 cells assessed as cell viability after 24 hrs by Alamar Blue assay. The series is classed as cell-based. The settings on record: Homo sapiens, HEK293, 24 h. The method, boiled down:
as §2

For series [11], the system named is Schistosoma mansoni. In words: Antiparasitic activity against schistosomula stage of Schistosoma mansoni assessed as parasite viability at 20 uM after 1 to 2 days by microscopy. The series is classed as functional, organism-based. The method, boiled down:
as §1

One may read the EC50 as the concentration giving half of the maximal effect. Broadly, the IC50 is the concentration that inhibits the measured activity by half. `COc1ccc(C(=O)NO)cc1NC(=O)c1ccc(-c2ccccc2)cc1`: the result in series [1], in [4] and in series [11] was Active. Besides, the viability at 24 h, 50 µM in series [2] is 12.3%. The Activity was 90% in [3]; 80% in series [5]; 64.8% in series [6]; 33.4% in [8]; “Dose-dependent effect” in series [9]. In addition, in series [7], the result was inactive. Further, the concentration for a half-maximal effect (EC50) in [9] came out at 16.1 µM. In series [10], the concentration for half-maximal inhibition (IC50) was found to be 199 µM.
